Assay [1] can be described thus: inhibitors of TNFa-induced NFkB p65 translocation, primary screen, imaging, HUVEC, MLSMR starter and 10KST1 sets (AID 438;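 active = inhibition above 20% together with a positive visual image hit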;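 also: compound added about 3h40 before a 20 min TNFalpha stimulation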;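 as to inhibition: signal is the nuclear over cytoplasmic p65 intensity ratio per well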). Conditions: HUVEC TNFa-induced p65 nuclear translocation; cell count: measured here: nuclei count (cytotoxicity indicator), at 2.08 µM; inhibition: at 2 µM, stronger effect = higher value, 0% TNFa-plus-vehicle, 100% no-TNFa wells.
The nature of assay [2]: inhibitors of mutant huntingtin aggregation, primary screen, imaging, exon1htt(103Q)mCFP cells, high-content imaging (AID 483;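 active = visual image review flags a hit and inhibition of aggregation exceeds 20%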;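 also: compound exposure lasted 3 days before fixation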;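 as to nuclei count: percent of the per-plate median nuclei count of sample wells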). Conditions: exon1htt(103Q)mCFP cell line, aggregate imaging, at 2 µM; inhibition of aggregation: stronger effect = higher value; nuclei count: measured here: cell count, toxicity.
Assay [3] is described as follows: inhibitors of E-selectin induction by TNFa, primary screen, imaging, HUVEC, immunofluorescence, MLSMR starter and 10KST1 sets (AID 487).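 As to inhibition: signal is fraction of cell area covered by stained E-selectin grains.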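 As to nuclei count: 100% = median nuclei count of all wells on the same plate.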 Conditions: HUVEC TNFalpha-induced E-selectin immunofluorescence imaging, at 2 µM; inhibition: stronger effect = higher value; nuclei count: measured here: cell number, toxicity.
The target in assay [4] is Voltage-gated potassium channel subunit beta-2 (Rattus norvegicus) (UniProt P62483). The assay is described as follows: KvBeta enzyme negative modulators, primary screen, biochemical, NADPH fluorescence (AID 622;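 active = fluorescence slope higher than the sample average by over 3 SD, cut at about -0.22 in these data, passing the limit was not always enough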;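 also: slope of raw intensity against log time taken from 70 to 1610 s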). Conditions: recombinant KvBeta, 4-cyanobenzaldehyde reduction, at 10 µM, stronger effect = higher value.
Assay [5] has the same target. The assay is described as follows: KvBeta positive modulators, primary screen, biochemical, NADPH fluorescence (AID 623;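 active = NADPH fluorescence slope more negative than the mean of all samples by about 3 SD, 99.7% confidence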;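 also: fluorescence intensity change per second fitted from 20 to 320 s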). Conditions: Recombinant KvBeta, NADPH fluorescence decrease slope, 10 min; at 10 µM; stronger effect = lower value.
The target of assay [6] is Muscarinic acetylcholine receptor M4 (Homo sapiens) (UniProt P08173). The assay is described as follows: compounds altering M4/GIRK thallium flux, either direction, primary screen, M4 allosteric agonist project, cell-based, HEK293 M4/GIRK, BTC-AM (AID 625;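 active = fluorescence slope after compound addition differing from the mean of all tested samples at 99.7% confidence, mostly higher but some lower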;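 also: thallium influx through GIRK channels coupled to M4 in HEK293 cells with BTC-AM dye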). Conditions: at 10 µM, actives lie on both sides. An outline of the steps: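 Assay system: HEK293 cells with M4 receptor and GIRK channels / Controls: carbachol and DMSO controls / Schedule: 1 h dye loading, 2 min kinetic read / Technique: kinetic fluorescence with BTC-AM dye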

The nature of assay [7]: inhibitors of Sendai virus-induced IRF3 signaling, primary screen, TLR/RLR signaling modifier project, cell-based, Sendai virus stimulus, luciferase, 10K MLSCN set (AID 602276;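 active = inhibition at or above 50% at 10 µM; inactive = inhibition below 50%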;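 also: firefly luciferase from ISG56 promoter only with Renilla not read in this screen; 0% = Sendai virus plus DMSO and 100% = medium plus DMSO without virus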). Conditions: HEK293 RL24 IRF3 luciferase reporter, at 10 µM, stronger effect = higher value. In general terms: In a reporter assay the amount or activity of a reporter protein is the signal.
Assay [8] is described as follows: inhibitors of poly I:C-induced TLR3 signaling, primary screen, cell-based, poly I:C stimulus, luciferase, 10K MLSCN set (AID 602277;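 active = inhibition of the reporter signal at or above 50%; inactive = inhibition below 50%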). Conditions: HEK293-TLR3 RL24 IRF3 luciferase reporter, at 10 µM, stronger effect = higher value.

14 compounds from PubChem BioAssay can be followed below.

Activity calls are given as the source filed them.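 The calls were made as follows, unless noted: active = visually confirmed hit in the image check and inhibition above 20%; inconclusive = visually confirmed hit but inhibition not above 20%; inactive = no visual hit in the image check.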

Sequence of Voltage-gated potassium channel subunit beta-2 (Rattus norvegicus) (P62483 whole entry, looked up): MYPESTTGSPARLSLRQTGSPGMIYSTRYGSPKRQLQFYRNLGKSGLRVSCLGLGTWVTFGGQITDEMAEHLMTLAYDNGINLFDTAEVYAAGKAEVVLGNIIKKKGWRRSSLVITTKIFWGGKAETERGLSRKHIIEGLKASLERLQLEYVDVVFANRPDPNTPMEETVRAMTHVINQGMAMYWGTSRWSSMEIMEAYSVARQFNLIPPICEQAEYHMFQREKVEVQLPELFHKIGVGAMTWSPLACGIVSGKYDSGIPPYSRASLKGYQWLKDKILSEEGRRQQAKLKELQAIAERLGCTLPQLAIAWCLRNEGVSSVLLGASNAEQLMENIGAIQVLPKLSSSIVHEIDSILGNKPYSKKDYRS
Sequence of Muscarinic acetylcholine receptor M4 (Homo sapiens) (P08173 whole entry, looked up): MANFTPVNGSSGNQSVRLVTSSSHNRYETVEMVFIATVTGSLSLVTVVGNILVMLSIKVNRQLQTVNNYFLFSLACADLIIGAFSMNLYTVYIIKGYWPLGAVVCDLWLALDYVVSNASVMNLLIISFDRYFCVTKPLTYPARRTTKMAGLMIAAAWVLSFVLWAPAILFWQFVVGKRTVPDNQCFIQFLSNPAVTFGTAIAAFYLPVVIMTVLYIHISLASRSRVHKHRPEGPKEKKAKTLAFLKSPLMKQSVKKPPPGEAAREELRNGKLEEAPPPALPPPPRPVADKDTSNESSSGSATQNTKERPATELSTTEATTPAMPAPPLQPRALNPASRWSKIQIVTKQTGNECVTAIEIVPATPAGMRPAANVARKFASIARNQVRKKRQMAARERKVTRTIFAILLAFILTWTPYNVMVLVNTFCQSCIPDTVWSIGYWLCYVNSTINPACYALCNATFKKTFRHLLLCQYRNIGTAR

A word on the inhibition: it is the change of the read-out against control, counted positive when it falls. On to `CCn1c(=O)cc(SCC(=O)Nc2cccnc2)c2ccccc21`, for which the cell count in assay [1] is 369. The inhibition in assay [1] was -8.6% (inactive); in assay [3], -15.9% (inactive); in assay [7] it was 2.11% (inactive); in assay [8], -5.54% (inactive). Moreover, in assay [2], the inhibition of aggregation was 4.3% (inactive). Besides, the nuclei count in assay [2] worked out at 101%; in assay [3] it was 116%. The fluorescence slope in assay [4] was -0.463 (inactive); in assay [6], 0.00646 (inactive). Also, the NADPH fluorescence slope in assay [5] was 2.2e-05 (inactive).
As for `Cc1nn(-c2ccccc2)c(Cl)c1C1C(C#N)=C(N)OC2=C1C(=O)CC(C)(C)C2` (centres undefined), in assay [1], the cell count was found to be 378. In addition, the inhibition in assay [1] is 5.6% (inactive); in assay [3], -110% (inactive); in assay [7] it was 6.31% (inactive); in assay [8] it was 31.1% (inactive). The inhibition of aggregation in assay [2] was -4.8% (inactive). For the same compound, the nuclei count in assay [2] came to 100%; in assay [3] it was 113%. The values for the fluorescence slope in assay [4] and in assay [6] were -0.577 (inactive) and 0.00783 (inactive), respectively. Besides, the NADPH fluorescence slope in assay [5] is -3.7e-05 (inactive).
As to `Cn1ccnc1C(O)c1ccco1` (centres undefined), the cell count in assay [1] turned out to be 722. Also, the inhibition in assay [1] is 3.3% (inactive); in assay [3] it was -146% (inactive); in assay [7], 15.2% (inactive); in assay [8], 13.2% (inactive). Moreover, in assay [2], the inhibition of aggregation is -15.7% (inactive). Besides, the nuclei count in assay [2] turned out to be 97.2%; in assay [3] it was 129%. For the same compound, the results for the fluorescence slope in assay [4] and in assay [6] were -0.422 (inactive) and 0.00477 (inactive), respectively. Moreover, the NADPH fluorescence slope in assay [5] is 2.5e-05 (inactive).
As for `CCCC(O)(CCN(C)C)c1ccc(OC)cc1` (centres undefined), the cell count in assay [1] came to 701. For the same compound, the inhibition was 6.7% (inactive) in assay [1], -50.6% (inactive) in assay [3], 21.2% (inactive) in assay [7] and 29.6% (inactive) in assay [8]. Also, the inhibition of aggregation in assay [2] was 18.4% (inactive). In addition, the nuclei count in assay [2] worked out at 95.2%; in assay [3], 87.3%. For the same compound, the fluorescence slope in assay [4] is -0.543 (inactive); in assay [6], 0.00506 (inactive). Besides, in assay [5], the NADPH fluorescence slope was -8.4e-06 (inactive).
Consider `Cc1ccc(NC(=O)CSc2nnc(CCCCCNC(=O)OC(C)(C)C)o2)c(C)c1`, for which the cell count in assay [1] came to 630. Also, the inhibition in assay [1] was -9.5% (inactive); in assay [3], -28.9% (inactive); in assay [7] it was 14.7% (inactive); in assay [8], 12.1% (inactive). The inhibition of aggregation in assay [2] is 28.5% (inactive). Further, the nuclei count in assay [2] was 94.7%; in assay [3], 102%. The fluorescence slope in assay [4] is -0.546 (inactive); in assay [6], 0.00541 (inactive). Besides, the NADPH fluorescence slope in assay [5] was -4e-05 (inactive).
As to `CCOC(=O)NC(c1ccccc1)C1CCCCC1=O` (centres undefined), in assay [1], the cell count was 486. Besides, the inhibition is -3.4% (inactive) in assay [1], -25.5% (inactive) in assay [3], 14.4% (inactive) in assay [7] and 18.4% (inactive) in assay [8]. In addition, the inhibition of aggregation in assay [2] is -0.1% (inactive). The results for the nuclei count in assay [2] and in assay [3] were 103% and 105%, respectively. Further, the fluorescence slope in assay [4] is -0.565 (inactive); in assay [6], 0.00674 (inactive). In addition, the NADPH fluorescence slope in assay [5] is 1e-05 (inactive).
Take `O=C(CCn1nc(-c2ccc(Cl)cc2)ccc1=O)N1CCN(c2ccccn2)CC1`: the cell count in assay [1] was 244. Also, the inhibition in assay [1] was -0.9% (inactive); in assay [3], 36.1% (inactive); in assay [7], 7.53% (inactive); in assay [8] it was 10.9% (inactive). Moreover, the inhibition of aggregation in assay [2] was 26.9% (inactive). Further, the nuclei count in assay [2] was 100%; in assay [3] it was 98.7%. The results for the fluorescence slope in assay [4] and in assay [6] were -0.582 (inactive) and 0.00547 (inactive), respectively. Besides, the NADPH fluorescence slope in assay [5] is -8.6e-06 (inactive).
`Cc1cc2c(nn1)CCC/C2=N\O`: the cell count in assay [1] was found to be 350. Also, the inhibition was 4.3% (inactive) in assay [1], 14.6% (inactive) in assay [3], 17.4% (inactive) in assay [7] and 19.5% (inactive) in assay [8]. The inhibition of aggregation in assay [2] was 9.7% (inactive). Also, the nuclei count worked out at 99.1% in assay [2] and 110% in assay [3]. In addition, the results for the fluorescence slope in assay [4] and in assay [6] were -0.552 (inactive) and 0.00403 (inactive), respectively. In addition, the NADPH fluorescence slope in assay [5] is 2.3e-05 (inactive).
`CC(=O)Nc1ccn(-c2ccccc2)n1`: the cell count in assay [1] was 595. Further, the inhibition in assay [1] is 1.8% (inactive); in assay [3], -113% (inactive); in assay [7], -39.2% (inactive); in assay [8], -34.3% (inactive). The inhibition of aggregation in assay [2] was -0.5% (inactive). In addition, the nuclei count in assay [2] came out at 108%; in assay [3], 136%. Besides, the fluorescence slope in assay [4] is -0.584 (inactive); in assay [6], 0.00818 (inactive). In assay [5], the NADPH fluorescence slope was -9.6e-06 (inactive).
Take `Cn1c(=O)c(-c2ccccc2)nn2c3ccccc3nc12`: the cell count in assay [1] amounted to 704. Besides, the inhibition in assay [1] was -35.3% (inactive); in assay [3], -79.5% (inactive); in assay [7], 13.7% (inactive); in assay [8], 17.5% (inactive). Besides, the inhibition of aggregation in assay [2] was 22.1% (inactive). Further, the nuclei count in assay [2] was 96.1%; in assay [3] it was 113%. Also, the fluorescence slope in assay [4] is -0.19 (inactive); in assay [6], 0.00522 (inactive). The NADPH fluorescence slope in assay [5] is 4.4e-07 (inactive).
`CC(=O)Nc1ccc(NC2=CC(=O)CC(C)(C)C2)cc1`: the cell count in assay [1] was 424. In addition, the inhibition is 1% (inactive) in assay [1], -60% (inactive) in assay [3], 18.6% (inactive) in assay [7] and 17.5% (inactive) in assay [8]. The inhibition of aggregation in assay [2] is 14% (inactive). Besides, the nuclei count in assay [2] was found to be 107%; in assay [3], 119%. Further, the fluorescence slope in assay [4] was -0.541 (inactive); in assay [6], 0.00709 (inactive). The NADPH fluorescence slope in assay [5] is -5.8e-05 (inactive).
Take `CC(C)Cn1c(=O)c(C(=O)NCc2ccccn2)c(O)c2ccccc21`: the cell count in assay [1] came to 771. Moreover, the inhibition in assay [1] is -20.7% (inactive); in assay [3], -24% (inactive); in assay [7], 10.4% (inactive); in assay [8], -3.14% (inactive). For the same compound, the inhibition of aggregation in assay [2] is -28.1% (inactive). Besides, the nuclei count in assay [2] came out at 104%; in assay [3], 108%. Further, the fluorescence slope is -0.37 (inactive) in assay [4] and 0.00508 (inactive) in assay [6]. Also, in assay [5], the NADPH fluorescence slope is -4.4e-05 (inactive).
Take `CCOC(=O)N1CCN(C(=O)c2ccc(N3C(=O)CCC3=O)cc2)CC1`: the cell count in assay [1] came out at 503. In addition, the inhibition in assay [1] is -1.2% (inactive); in assay [3], 15.8% (inactive); in assay [7] it was -5.15% (inactive); in assay [8], 18.1% (inactive). In assay [2], the inhibition of aggregation was 0.2% (inactive). Moreover, the figures for the nuclei count in assay [2] and in assay [3] were 108% and 68.3%, respectively. Further, the fluorescence slope in assay [4] was -0.266 (inactive); in assay [6] it was 0.00679 (inactive). Moreover, the NADPH fluorescence slope in assay [5] is -2.7e-05 (inactive).
Consider `CCC(=O)c1ccc(OCC(=O)N2CCc3cc(OC)c(OC)cc3C2)cc1`, for which, in assay [1], the cell count was determined as 369. Also, the inhibition is 10.8% (inactive) in assay [1], 25.9% (inactive) in assay [3], 3.27% (inactive) in assay [7] and 12.3% (inactive) in assay [8]. Moreover, the inhibition of aggregation in assay [2] was 17.3% (inactive). The results for the nuclei count in assay [2] and in assay [3] were 91.3% and 99.5%, respectively. The values for the fluorescence slope in assay [4] and in assay [6] were -0.577 (inactive) and 0.00901 (inactive), respectively. The NADPH fluorescence slope in assay [5] is -4.3e-05 (inactive).
